Results as given in ChEMBL document CHEMBL6078712, “Triterpenoid phthalimides as selective anti-cancer agents targeting mitochondrial apoptosis” (Eur J Med Chem, 2025).
pIC50: −log10 of the molar value. Activity calls are given as the source filed them. The rule behind the calls is not given here.

Assays:
[1] = Stability in human plasma assessed as compound remaining at 2 uM incubated for 30 mins by RF-MS analysis; type: ADME, cell-free; settings: read-out: Stability
Method in brief: (§1)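 Human plasma stability, plasma protein binding and liver microsome stability, each run in triplicate. Error deviations below 10 %.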

CCRF-CEM [2] = assay: Induction of apoptosis in human CCRF-CEM cells assessed as viable cells at 5 times IC50 incubated for 24 hrs by Annexin V-FITC and PI staining based flow cytometric analysis (reference value: 97.4 %); type: functional
Method in brief: (§2)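 Washed in Ca2+-containing binding buffer, then stained 15 min at room temperature in the dark with Annexin V-FITC and propidium iodide (PI at half the kit-recommended level). Read at once by flow cytometry with a 488 nm laser, ≥10,000 cells. Debris excluded; quadrants viable, early apoptotic, late apoptotic/necrotic, necrotic. Three independent experiments.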

CCRF-CEM [3] = assay: Induction of apoptosis in human CCRF-CEM cells assessed as late apoptotic cells at 5 times IC50 incubated for 24 hrs by Annexin V-FITC and PI staining based flow cytometric analysis (reference value: 0.4 %); type: functional; method in brief: as §2
[4] = Metabolic stability in human liver microsomes assessed as parent compound remaining at 2 uM incubated for 15 mins in presence of NADPH by RF-MS analysis; type: ADME, Microsome; settings: read-out: Stability; method in brief: as §1
CCRF-CEM [5] = assay: Induction of apoptosis in human CCRF-CEM cells assessed as necrotic cells at 5 times IC50 incubated for 24 hrs by Annexin V-FITC and PI staining based flow cytometric analysis (reference value: 0.4 %); type: functional; method in brief: as §2
CEM-DNR = assay: Cytotoxicity against human CEM-DNR cells assessed as inhibition of cell growth incubated for 72 hrs by MTS assay; type: functional, cell-based
Method in brief: (§3)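 MTS assay on eight human cancer lines and two non-tumour fibroblast lines. IC50 is the concentration that inhibits cell growth by 50 %. SD typically up to 15 % of the mean.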

[6] = Metabolic stability in human liver microsomes assessed as parent compound remaining at 2 uM incubated for 30 mins in presence of NADPH by RF-MS analysis; type: ADME, Microsome; settings: read-out: Stability; method in brief: as §1
CCRF-CEM [7] = assay: Induction of apoptosis in human CCRF-CEM cells assessed as upregulation of BID expression at 1 to 5 times IC50 incubated for 24 hrs by Western blotting analysis; type: functional, cell-based
Method in brief: (§4)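 30 µg protein per lane on SDS-PAGE, transferred to nitrocellulose, blocked in 5 % BSA/TBS-Tween. Primary antibodies overnight at 4 °C (Akt, P-Akt Ser473, STAT-3, caspase-3, PARP, cyclin D, cyclin A, Bcl-xL, Bak, Bid, Bim), then HRP secondary and ECL detection. GAPDH as loading control.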

[8] = Plasma protein binding in human assessed as fraction bound at 10 uM incubated for 4 hrs by rapid equilibrium dialysis based RF-MS analysis; type: ADME, cell-free; settings: read-out: PPB (converted); method in brief: as §1
Mitochondrial membrane [9] = assay: Induction of mitochondrial membrane potential depolarization in human CCRF-CEM cells assessed as fold increase in fluorescence intensity at 5 times IC50 incubated for 24 hrs by JC-1 staining based flow cytometry; type: cell membranes
CCRF-CEM [10] = assay: Inhibition of RNA synthesis in human CCRF-CEM cells at 1 times IC50 incubated for 24 hrs by BrU incorporation based flow cytometry; type: functional
Method in brief: (§5)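 Fixed in 1 % paraformaldehyde/0.05 % NP-40 (15 min at room temperature, then 4 °C overnight). Stained with cross-reacting anti-BrdU plus FITC secondary (45 min each), then PI/RNase A. Flow cytometry; % BrU-positive cells.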

CCRF-CEM [11] = assay: Cytotoxicity against human CCRF-CEM cells assessed as inhibition of cell growth incubated for 72 hrs by MTS assay; type: functional, cell-based; method in brief: as §3
Mitochondrial membrane [12] = assay: Induction of mitochondrial membrane potential depolarization in human CCRF-CEM cells assessed as fold increase in fluorescence intensity incubated for 24 hrs by JC-1 staining based flow cytometry; type: cell membranes
[13] = Cytotoxicity against human BJ cells assessed as inhibition of cell growth incubated for 72 hrs by MTS assay; type: toxicity, cell-based; method in brief: as §3
CCRF-CEM [14] = assay: Induction of apoptosis in human CCRF-CEM cells assessed as upregulation of BIM expression at 1 to 5 times IC50 incubated for 24 hrs by Western blotting analysis; type: functional, cell-based; method in brief: as §4
A549 = assay: Cytotoxicity against human A549 cells assessed as inhibition of cell growth incubated for 72 hrs by MTS assay; type: functional, cell-based; settings: A549, 72 h; method in brief: as §3
CCRF-CEM [15] = assay: Induction of apoptosis in human CCRF-CEM cells assessed as downregulation of caspase-3 expression at 5 times IC50 incubated for 24 hrs by Western blotting analysis; type: functional, cell-based; method in brief: as §4
CCRF-CEM [16] = assay: Inhibition of DNA synthesis in human CCRF-CEM cells at 5 times IC50 incubated for 24 hrs by BrdU incorporation based flow cytometry; type: functional
Method in brief: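 Fixed in ice-cold 70 % ethanol, DNA denatured in 2 M HCl for 30 min, neutralised with borax. Stained with anti-BrdU plus FITC secondary, then PI/RNase A for 1 h. Flow cytometry; % BrdU-positive cells.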

CCRF-CEM [17] = assay: Induction of cell cycle arrest in human CCRF-CEM cells assessed as increase in accumulation of G0/G1 phase at 1 times IC50 incubated for 24 hrs by RNase/PI staining based flow cytometry; type: functional
Method in brief: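 Propidium iodide staining and flow cytometry with a 488 nm laser, ≥10,000 intact cells. Phase proportions compared with untreated cells; SEM of three independent experiments.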

[18] = Stability in human plasma assessed as compound remaining at 2 uM incubated for 120 mins by RF-MS analysis; type: ADME, cell-free; settings: read-out: Stability; method in brief: as §1
U2OS = assay: Cytotoxicity against human U2OS cells assessed as inhibition of cell growth incubated for 72 hrs by MTS assay; type: functional, cell-based; method in brief: as §3
CCRF-CEM [19] = assay: Inhibition of RNA synthesis in human CCRF-CEM cells at 5 times IC50 incubated for 24 hrs by BrU incorporation based flow cytometry; type: functional; method in brief: as §5
[20] = Cytotoxicity against human MRC5 cells assessed as inhibition of cell growth incubated for 72 hrs by MTS assay; type: toxicity, cell-based; method in brief: as §3
CCRF-CEM [21] = assay: Induction of cell cycle arrest in human CCRF-CEM cells assessed as downregulation of AKT phosphorylation at 1 times IC50 incubated for 24 hrs by Western blotting analysis; type: functional, cell-based; method in brief: as §4
HCT-116 = assay: Cytotoxicity against human HCT-116 cells assessed as inhibition of cell growth incubated for 72 hrs by MTS assay; type: functional, cell-based; settings: HCT-116, 72 h; method in brief: as §3
CCRF-CEM [22] = assay: Induction of apoptosis in human CCRF-CEM cells assessed as early apoptotic cells at 1 times IC50 incubated for 24 hrs by Annexin V-FITC and PI staining based flow cytometric analysis (reference value: 2.1 %); type: functional; method in brief: as §2
CCRF-CEM [23] = assay: Induction of apoptosis in human CCRF-CEM cells assessed as late apoptotic cells at 1 times IC50 incubated for 24 hrs by Annexin V-FITC and PI staining based flow cytometric analysis (reference value: 0.4 %); type: functional; method in brief: as §2
[24] = Stability in human plasma assessed as compound remaining at 2 uM incubated for 60 mins by RF-MS analysis; type: ADME, cell-free; settings: read-out: Stability; method in brief: as §1
CCRF-CEM [25] = assay: Induction of apoptosis in human CCRF-CEM cells assessed as early apoptotic cells at 5 times IC50 incubated for 24 hrs by Annexin V-FITC and PI staining based flow cytometric analysis (reference value: 2.1 %); type: functional; method in brief: as §2
CCRF-CEM [26] = assay: Induction of cell cycle arrest in human CCRF-CEM cells assessed as downregulation of total STAT3 expression at 5 times IC50 incubated for 24 hrs by Western blotting analysis; type: functional, cell-based; method in brief: as §4

remaining at 0.5 h, 2 µM [1]: 91%
remaining at 0.25 h, 2 µM [4]: 99%
remaining at 0.5 h, 2 µM [6]: 99%
fraction unbound at 4 h, 10 µM [8]: 0.121
fold change (FC) (Mitochondrial membrane [9]): > 20
Activity (Mitochondrial membrane [12]): Dose-dependent-effect
remaining at 2 h, 2 µM [18]: 86%
remaining at 1 h, 2 µM [24]: 92%
Structure (SMILES): CC(=O)O[C@H]1CC[C@]2(C)[C@H]3CC[C@@H]4[C@H]5[C@H](c6cc7c(c(-c8ccccc8)c6)C(=O)N(c6cc[nH]n6)C7=O)CC[C@]5(C(=O)O)CC[C@@]4(C)[C@]3(C)CC[C@H]2C1(C)C
Activity (CCRF-CEM [2]): 86.5%
Activity (CCRF-CEM [3]): 5.5%
Activity (CCRF-CEM [5]): 0.1%
pIC50 (CEM-DNR): 4.94
Activity (CCRF-CEM [7]): Active
inhibition (INH) (CCRF-CEM [10]): 23.8%
pIC50 (CCRF-CEM [11]): 5.29
IC50 at 72 h [13]: 31.8 µM
Activity (CCRF-CEM [14]): Active
pIC50 (A549): 4.72
Activity (CCRF-CEM [15]): Active
inhibition (INH) (CCRF-CEM [16]): 9.9%
Activity (CCRF-CEM [17]): Active; Slight Increased Activity Observed
pIC50 (U2OS): 4.86
inhibition (INH) (CCRF-CEM [19]): 47.4%
IC50 at 72 h [20]: 22.6 µM
Activity (CCRF-CEM [21]): Active
pIC50 (HCT-116): 5.02
Activity (CCRF-CEM [22]): 4.8%
Activity (CCRF-CEM [23]): 2.4%
Activity (CCRF-CEM [25]): 7.9%
Activity (CCRF-CEM [26]): Active
